Published values pooled from the literature.
Compare with care: the assays were run in different laboratories.
CDK7 with cyclin H: Cyclin-dependent kinase 7, with cyclin H (CDK7, Homo sapiens, UniProt P50613)
CDK7: Cyclin-dependent kinase 7 (CDK7, Homo sapiens, UniProt P50613)

Cc1cc(=O)c2c(O)cc(O)cc2o1  inhibition (CDK7 with cyclin H; enzyme activity, inhibitor, ADP detection; 10 µM): 29.4%
Cn1cnc(Br)c1C1=CN(c2ncnc3[nH]cnc23)CCS1  inhibition (CDK7; enzyme activity, inhibitor, radiometric; 2 µM): 44.3%
COc1cc2ncnc(Nc3ccc(F)c(Cl)c3)c2cc1OCCCN1CCOCC1  remaining signal (CDK7 with cyclin H; cell-free assay; 0.5 µM): 105%
CNC(=O)c1cc(Oc2ccc(NC(=O)Nc3ccc(Cl)c(C(F)(F)F)c3)cc2)ccn1  inhibition (CDK7 with cyclin H; enzyme activity, inhibitor; 0.3 µM): -3%
CCN(CC)c1ccc(C2=NNC(=O)CC2C)cc1[N+](=O)[O-] (centres unmarked)  remaining activity (CDK7; enzyme activity, inhibitor; 10 µM): 96%
COc1c(-c2ccccc2)oc2c(ccc3occc32)c1=O  inhibition (CDK7 with cyclin H; enzyme activity, inhibitor, ADP detection; 10 µM): -0.1%
Cc1cc(NC(=O)c2cccc3cc(-c4cccc5[nH]nc(N)c45)ccc23)ccc1F  activity vs control (CDK7; enzyme activity, inhibitor; 0.1 µM): 117%
O=c1cc(-c2ccccc2)oc2ccccc12  inhibition (CDK7 with cyclin H; enzyme activity, inhibitor, ADP detection; 10 µM): 41.7%
O=C1NC(=O)c2cc(Nc3ccc(F)cc3)c(Nc3ccc(F)cc3)cc21  remaining signal (CDK7 with cyclin H; cell-free assay; 0.5 µM): 100%
C=C(C)[C@@H]1CC[C@]2(C(=O)O)CC[C@]3(C)[C@H](CC[C@@H]4[C@@]5(C)CC[C@H](O)C(C)(C)[C@@H]5CC[C@]43C)[C@@H]12  inhibition (CDK7 with cyclin H; enzyme activity, inhibitor, ADP detection; 10 µM): 35.2%
Cc1sc(C(=O)NC2COC2)cc1-n1cc(NC(=O)Nc2c(F)cccc2Cl)cn1  remaining activity (CDK7 with cyclin H; enzyme activity, inhibitor; 10 µM): 103%
CN(C)C(=O)Cn1cc(-c2nc([C@@](C)(c3ccc(-c4cnc(N)nc4)cc3)C3CC3)no2)cn1  remaining binding (CDK7; cell-free assay, competition with immobilised ligand; 1 µM): 59%
CCCOc1ccc(OC)c(F)c1C(=O)c1ccc(C(=O)N[C@@H]2CNC[C@H]2NC(=O)c2ccc3[nH]ncc3c2)cc1  remaining activity (CDK7; enzyme activity, inhibitor; 10 µM): 13%
COc1cc(-c2cc(-c3ccc(N4CCNCC4)cc3)cnc2C)cc(OC)c1OC  inhibition (CDK7; enzyme activity, inhibitor; 0.1 µM): 0%
COc1cc(Nc2c(C#N)cnc3cc(OCCCN4CCN(C)CC4)c(OC)cc23)c(Cl)cc1Cl  remaining signal (CDK7 with cyclin H; cell-free assay; 0.5 µM): 113%
C[C@H](c1ccc(F)cc1)N(Cc1cccc(C(=O)O)c1)C(=O)c1cnc2ccccc2c1  remaining binding (CDK7; cell-free assay, competition with immobilised ligand; 1 µM): 100%
C=C1CC[C@@H]2[C@](C)(CO)[C@H](O)CC[C@@]2(C)[C@@H]1CCC1=CCOC1=O  inhibition (CDK7 with cyclin H; enzyme activity, inhibitor, ADP detection; 10 µM): 22.8%
CO[C@@H](C)c1c(Nc2ccc([C@H](N(C)C(=O)C3CCS(=O)(=O)CC3)C(F)(F)F)cc2)cnc2cc(Cl)nn12  remaining binding (CDK7; cell-free assay, competition with immobilised ligand; 1 µM): 100%
Cc1ccc(Nc2nccc(N(C)c3ccc4c(C)n(C)nc4c3)n2)cc1S(N)(=O)=O  inhibition (CDK7 with cyclin H; enzyme activity, inhibitor; 0.3 µM): 8%
O=C(NCc1ncc(C(F)(F)F)cc1Cl)c1ccc2c(c1)C1(CCS(=O)(=O)CC1)[C@@H](C1CC1)N2S(=O)(=O)c1ccc(F)cc1  remaining binding (CDK7; cell-free assay, competition with immobilised ligand; 1 µM): 56%
O=c1cc(-c2ccccc2)oc2cc(O)cc(O)c12  inhibition (CDK7 with cyclin H; enzyme activity, inhibitor, ADP detection; 10 µM): 58.8%
CNC(=O)c1ccc(Nc2ncc(C(F)(F)F)c(NCc3nccnc3N(C)S(C)(=O)=O)n2)cc1  remaining binding (CDK7; cell-free assay, competition with immobilised ligand; 0.1 µM): 59%
O=C1C[C@@H](c2ccc(O)cc2)Oc2cc(O)cc(O)c21  inhibition (CDK7 with cyclin H; enzyme activity, inhibitor, ADP detection; 10 µM): 3.7%
CN1CCN(c2cnc3c(C4CCN(C(=O)c5ccc(OC(F)(F)F)cc5N)CC4)ncnc3c2)CC1  remaining binding (CDK7; cell-free assay, competition with immobilised ligand; 1 µM): 89%
CC(C)(C)c1nc(-c2cccc(NS(=O)(=O)c3c(F)cccc3F)c2F)c(-c2ccnc(N)n2)s1  remaining activity (CDK7 with cyclin H; enzyme activity, inhibitor, radiometric; 1 µM): 109%
C[C@@H]1CN(c2cc(-c3n[nH]c4ccc(OC5(C)CC5)cc34)ncn2)C[C@H](C)O1  remaining binding (CDK7; cell-free assay, competition with immobilised ligand; 0.1 µM): 56%
Cc1ccc(C(=O)NCc2ccsc2)cc1C#Cc1cn(C(C)C)c2ncnc(N)c12  activity vs control (CDK7; enzyme activity, inhibitor; 1 µM): 94%
CC(=O)Nc1c(C(C)=O)c(=O)n(C)c2nc(-c3ccc(Cl)cc3Cl)c(-c3ccc(Cl)cc3)cc12  remaining binding (CDK7; cell-free assay, competition with immobilised ligand; 1 µM): 100%
COc1ccc(-c2coc3cc(O)cc(O)c3c2=O)cc1  inhibition (CDK7 with cyclin H; enzyme activity, inhibitor, ADP detection; 10 µM): 41.3%
